Activity calls are given as the source filed them. The calls are words filed in the database; no cut-off is given here.
Assay: Maximum efficacy for [35S]GTP-gamma-S, binding to Opioid receptor kappa 1; not active
Type: functional
Outline: (§1)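 Membranes from cells expressing the receptor, washed and resuspended in 20 mM Hepes, 10 mM MgCl2, 100 mM NaCl, pH 7.4. 8–15 μg protein incubated 60 min at 25 °C with 50 pM [35S]GTP-γ-S, 10 μM GDP and test compound. Bound label collected on glass fiber filters and counted; EC50 for stimulation of binding.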

SMILES	Emax
COc1ccc2c3c1O[C@H]1C(SC4OC(C(=O)O)C(OC(C)=O)C(OC(C)=O)C4OC(C)=O)C=C[C@H]4[C@@H](C2)N(C)CC[C@]314 (some centres undefined)	inactive
CC(=O)OC1C(SC2C=C[C@H]3[C@H]4Cc5ccc(O)c6c5[C@@]3(CCN4C)[C@H]2O6)OC(C(=O)O)C(OC(C)=O)C1OC(C)=O (some centres undefined)	inactive

Assay: Inhibition of [3H]DPDPE binding to Opioid receptor delta 1
Outline: (§2)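 Membranes from cells expressing the receptor, homogenized and washed in Tris, resuspended in 50 mM Tris pH 7.5. Incubated 60–120 min at 25 °C with [3H]DAMGO (mu), [3H]DPDPE (delta) or [3H]U69593 (kappa), about 15–30 μg protein. Filtration on glass fiber filters, scintillation counting. IC50 from at least six test concentrations; Ki by Cheng–Prusoff.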

SMILES	Ki
COC(=O)C1OC(SC2C=C[C@H]3[C@H]4Cc5ccc(OC)c6c5[C@@]3(CCN4C)[C@H]2O6)C(OC(C)=O)C(OC(C)=O)C1OC(C)=O (some centres undefined)	438 µM
COC(=O)C1OC(SC2C=C[C@H]3[C@H]4Cc5ccc(OC(C)=O)c6c5[C@@]3(CCN4C)[C@H]2O6)C(OC(C)=O)C(OC(C)=O)C1OC(C)=O (some centres undefined)	528 µM
CN1CC[C@]23c4c5ccc(O)c4O[C@H]2[C@@H](O[C@@H]2O[C@H](C(=O)O)[C@@H](O)[C@H](O)[C@H]2O)C=C[C@H]3[C@H]1C5 [MORPHINE GLUCURONIDE]	170 µM
COc1ccc2c3c1O[C@H]1C(SC4OC(C(=O)O)C(OC(C)=O)C(OC(C)=O)C4OC(C)=O)C=C[C@H]4[C@@H](C2)N(C)CC[C@]314 (some centres undefined)	2680 µM
CC(=O)OC1C(SC2C=C[C@H]3[C@H]4Cc5ccc(O)c6c5[C@@]3(CCN4C)[C@H]2O6)OC(C(=O)O)C(OC(C)=O)C1OC(C)=O (some centres undefined)	31.4 µM

Assay: Inhibition of [3H]DAMGO binding to Opioid receptor mu 1
Outline: as §2

SMILES	Ki
COC(=O)C1OC(SC2C=C[C@H]3[C@H]4Cc5ccc(OC)c6c5[C@@]3(CCN4C)[C@H]2O6)C(OC(C)=O)C(OC(C)=O)C1OC(C)=O (some centres undefined)	64 µM
COC(=O)C1OC(SC2C=C[C@H]3[C@H]4Cc5ccc(OC(C)=O)c6c5[C@@]3(CCN4C)[C@H]2O6)C(OC(C)=O)C(OC(C)=O)C1OC(C)=O (some centres undefined)	100 µM
CN1CC[C@]23c4c5ccc(O)c4O[C@H]2[C@@H](O[C@@H]2O[C@H](C(=O)O)[C@@H](O)[C@H](O)[C@H]2O)C=C[C@H]3[C@H]1C5 [MORPHINE GLUCURONIDE]	12.9 µM
COc1ccc2c3c1O[C@H]1C(SC4OC(C(=O)O)C(OC(C)=O)C(OC(C)=O)C4OC(C)=O)C=C[C@H]4[C@@H](C2)N(C)CC[C@]314 (some centres undefined)	463 µM
CC(=O)OC1C(SC2C=C[C@H]3[C@H]4Cc5ccc(O)c6c5[C@@]3(CCN4C)[C@H]2O6)OC(C(=O)O)C(OC(C)=O)C1OC(C)=O (some centres undefined)	8.7 µM

Assay: Stimulation of [35S]GTP-gamma-S, binding at Opioid receptor kappa; no activity
Type: functional
Outline: as §1

SMILES	EC50
COC(=O)C1OC(SC2C=C[C@H]3[C@H]4Cc5ccc(OC(C)=O)c6c5[C@@]3(CCN4C)[C@H]2O6)C(OC(C)=O)C(OC(C)=O)C1OC(C)=O (some centres undefined)	Not Active

Assay: Maximum efficacy for [35S]GTP-gamma-S, binding to Opioid receptor kappa 1
Type: functional
Outline: as §1

SMILES	Emax
COC(=O)C1OC(SC2C=C[C@H]3[C@H]4Cc5ccc(OC)c6c5[C@@]3(CCN4C)[C@H]2O6)C(OC(C)=O)C(OC(C)=O)C1OC(C)=O (some centres undefined)	24.3

Assay: Stimulation of [35S]GTP-gamma-S, binding at Opioid receptor kappa 1; not active
Type: functional
Outline: as §1

SMILES	EC50
COc1ccc2c3c1O[C@H]1C(SC4OC(C(=O)O)C(OC(C)=O)C(OC(C)=O)C4OC(C)=O)C=C[C@H]4[C@@H](C2)N(C)CC[C@]314 (some centres undefined)	Not Active
CC(=O)OC1C(SC2C=C[C@H]3[C@H]4Cc5ccc(O)c6c5[C@@]3(CCN4C)[C@H]2O6)OC(C(=O)O)C(OC(C)=O)C1OC(C)=O (some centres undefined)	Not Active

Assay: Maximum efficacy for [35S]GTP-gamma-S, binding to Opioid receptor mu 1
Type: functional
Outline: as §1

SMILES	Emax
COC(=O)C1OC(SC2C=C[C@H]3[C@H]4Cc5ccc(OC)c6c5[C@@]3(CCN4C)[C@H]2O6)C(OC(C)=O)C(OC(C)=O)C1OC(C)=O (some centres undefined)	19.3
COC(=O)C1OC(SC2C=C[C@H]3[C@H]4Cc5ccc(OC(C)=O)c6c5[C@@]3(CCN4C)[C@H]2O6)C(OC(C)=O)C(OC(C)=O)C1OC(C)=O (some centres undefined)	37.8
CN1CC[C@]23c4c5ccc(O)c4O[C@H]2[C@@H](O[C@@H]2O[C@H](C(=O)O)[C@@H](O)[C@H](O)[C@H]2O)C=C[C@H]3[C@H]1C5 [MORPHINE GLUCURONIDE]	45
CC(=O)OC1C(SC2C=C[C@H]3[C@H]4Cc5ccc(O)c6c5[C@@]3(CCN4C)[C@H]2O6)OC(C(=O)O)C(OC(C)=O)C1OC(C)=O (some centres undefined)	46.6

Assay: Maximum efficacy for [35S]GTP-gamma-S, binding to mu opioid receptor; not active
Type: functional
Outline: as §1

SMILES	Emax
COc1ccc2c3c1O[C@H]1C(SC4OC(C(=O)O)C(OC(C)=O)C(OC(C)=O)C4OC(C)=O)C=C[C@H]4[C@@H](C2)N(C)CC[C@]314 (some centres undefined)	inactive

Assay: Stimulation of [35S]GTP-gamma-S, binding at Opioid receptor mu1; not active
Type: functional
Outline: as §1

SMILES	EC50
COc1ccc2c3c1O[C@H]1C(SC4OC(C(=O)O)C(OC(C)=O)C(OC(C)=O)C4OC(C)=O)C=C[C@H]4[C@@H](C2)N(C)CC[C@]314 (some centres undefined)	Not Active

Assay: Maximum efficacy for [35S]GTP-gamma-S, binding to Opioid receptor kappa 1; no activity
Type: functional
Outline: as §1

SMILES	Emax
COC(=O)C1OC(SC2C=C[C@H]3[C@H]4Cc5ccc(OC(C)=O)c6c5[C@@]3(CCN4C)[C@H]2O6)C(OC(C)=O)C(OC(C)=O)C1OC(C)=O (some centres undefined)	inactive
CN1CC[C@]23c4c5ccc(O)c4O[C@H]2[C@@H](O[C@@H]2O[C@H](C(=O)O)[C@@H](O)[C@H](O)[C@H]2O)C=C[C@H]3[C@H]1C5 [MORPHINE GLUCURONIDE]	inactive

Assay: Inhibition of [3H]U-69593 binding to Opioid receptor kappa 1
Outline: as §2

SMILES	Ki
COC(=O)C1OC(SC2C=C[C@H]3[C@H]4Cc5ccc(OC)c6c5[C@@]3(CCN4C)[C@H]2O6)C(OC(C)=O)C(OC(C)=O)C1OC(C)=O (some centres undefined)	499 µM
COC(=O)C1OC(SC2C=C[C@H]3[C@H]4Cc5ccc(OC(C)=O)c6c5[C@@]3(CCN4C)[C@H]2O6)C(OC(C)=O)C(OC(C)=O)C1OC(C)=O (some centres undefined)	189 µM
CN1CC[C@]23c4c5ccc(O)c4O[C@H]2[C@@H](O[C@@H]2O[C@H](C(=O)O)[C@@H](O)[C@H](O)[C@H]2O)C=C[C@H]3[C@H]1C5 [MORPHINE GLUCURONIDE]	4060 µM
COc1ccc2c3c1O[C@H]1C(SC4OC(C(=O)O)C(OC(C)=O)C(OC(C)=O)C4OC(C)=O)C=C[C@H]4[C@@H](C2)N(C)CC[C@]314 (some centres undefined)	> 10000 µM
CC(=O)OC1C(SC2C=C[C@H]3[C@H]4Cc5ccc(O)c6c5[C@@]3(CCN4C)[C@H]2O6)OC(C(=O)O)C(OC(C)=O)C1OC(C)=O (some centres undefined)	288 µM

Assay: Maximum efficacy for [35S]GTP-gamma-S, binding to Opioid receptor delta 1
Type: functional
Outline: as §1

SMILES	Emax
COC(=O)C1OC(SC2C=C[C@H]3[C@H]4Cc5ccc(OC)c6c5[C@@]3(CCN4C)[C@H]2O6)C(OC(C)=O)C(OC(C)=O)C1OC(C)=O (some centres undefined)	64.3
COC(=O)C1OC(SC2C=C[C@H]3[C@H]4Cc5ccc(OC(C)=O)c6c5[C@@]3(CCN4C)[C@H]2O6)C(OC(C)=O)C(OC(C)=O)C1OC(C)=O (some centres undefined)	46.8
CN1CC[C@]23c4c5ccc(O)c4O[C@H]2[C@@H](O[C@@H]2O[C@H](C(=O)O)[C@@H](O)[C@H](O)[C@H]2O)C=C[C@H]3[C@H]1C5 [MORPHINE GLUCURONIDE]	80
COc1ccc2c3c1O[C@H]1C(SC4OC(C(=O)O)C(OC(C)=O)C(OC(C)=O)C4OC(C)=O)C=C[C@H]4[C@@H](C2)N(C)CC[C@]314 (some centres undefined)	44.2
CC(=O)OC1C(SC2C=C[C@H]3[C@H]4Cc5ccc(O)c6c5[C@@]3(CCN4C)[C@H]2O6)OC(C(=O)O)C(OC(C)=O)C1OC(C)=O (some centres undefined)	78.7

— ChEMBL document CHEMBL1138838, “Design, chemical synthesis, and biological evaluation of thiosaccharide analogues of morphine- and codeine-6-glucuronide” (J Med Chem, 2004)
